# MrgX1 antagonist = human MrgX1 receptor antagonism, primary screen; Q96LB2; B-score at 10 µM; MRGX1-HEK293 calcium flux, Fluo-4, BAM8-22 antagonism; active compounds read low; hit rate 1.3% among 310,000; AID 588676;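 active = calcium-response B-score plate-corrected more than 3 library SD below zero, starting fluorescence within 5 deviations, no agonist response on first addition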;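 also: peak minus trough fluorescence over baseline after final BAM8-22 challenge near maximal dose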
# Target sequence (Q96LB2 whole entry, looked up): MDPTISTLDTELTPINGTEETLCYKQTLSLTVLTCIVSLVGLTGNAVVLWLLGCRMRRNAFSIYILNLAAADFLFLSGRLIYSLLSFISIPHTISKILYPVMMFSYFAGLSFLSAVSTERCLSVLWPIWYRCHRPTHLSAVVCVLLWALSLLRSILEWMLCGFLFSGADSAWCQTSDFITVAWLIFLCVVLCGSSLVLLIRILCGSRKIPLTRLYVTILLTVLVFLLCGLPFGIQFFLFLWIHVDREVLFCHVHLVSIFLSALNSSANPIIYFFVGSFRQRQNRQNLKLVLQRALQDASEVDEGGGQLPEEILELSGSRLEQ
# MrgX1 ag = human MrgX1 receptor agonism, primary screen; B-score at 10 µM; MrgX1-HEK293 cells, Fluo-4 calcium fluorescence, agonist mode; active compounds read high; AID 588627; Q96LB2; hit rate 0.44% among 310,000;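 active = calcium response B-score plate-corrected fluorescence ratio at least 3 library SD, with starting fluorescence B-score inside 5 SD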
#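 Assay system: stable human MrgX1 HEK293 cell line. Quantity: 15,000 cells per well. Schedule: cells plated overnight, dye loaded 0.5 h 37 °C, 0.5 h room temperature. Detection: Fluo-4 NW calcium-flux fluorescence, kinetic read. Read-out basis: peak-minus-minimum fluorescence over baseline, converted to B scores. Control set: positive and negative control wells on each plate.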
# RGS4 block = inhibitors of human RGS4. P49798. hit rate 0.45% among 310,000. HEK293 M3R/RGS4 inducible, Fluo-4 calcium flux; active compounds read high; triggered by carbachol at its EC20. B-score at 10 µM;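 active = B-score, a plate-corrected calcium signal, over three deviations above library mean, with baseline fluorescence within five deviations of library mean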;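 also: RGS4 expression induced by doxycycline in cells with stable M3 receptor; B-score is computed from the integrated fluorescence ratio over baseline after carbachol; higher B-score means a larger calcium signal and so more RGS4 inhibition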
# RGS4 pot = RGS4 potentiation or activation. B-score at 10 µM. HEK293 M3R/inducible RGS4, carbachol calcium flux Fluo4; active compounds read low. AID 463111. hit rate 0.92% among 310,000;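 active = B-score of the integrated calcium signal more than 4 SD below the library mean, with starting fluorescence not abnormally high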;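 also: negative B-score means reduced calcium response which marks RGS4 activation or potentiation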
#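 Test system: HEK293 cells with stable M3R and inducible RGS4; also added: carbachol at ECmax as muscarinic agonist stimulus; schedule: dye loading 30 min 37 °C, buffer rest 30 min RT; technique: kinetic calcium fluorescence imaging with Fluo4-AM dye, 2 µM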
# MrgX1 PAM = allosterically activates human MrgX1 receptor signaling. hit rate 0.63% among 310,000. AID 588675. B-score at 10 µM. MrgX1-HEK293, Fluo-4 calcium flux, FDSS; active compounds read high;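 active = plate-corrected calcium response at least 3 library SD above typical, normal starting fluorescence, not activating the receptor alone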;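 also: compound read alongside a low EC10 to EC30 dose of BAM8-22 agonist; peak minus trough fluorescence over baseline measured at the second addition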
# RGS4 inh valid = validation of RGS4 inhibitors. shares compounds with RGS4 block. HEK293 M3R/RGS4, carbachol calcium Fluo-4 fluorescence; carbachol added at its EC20; 0 = buffer wells, 100 = carbachol control. calcium response, % at 10 µM. hit rate 65% among 1,700. AID 492999;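 active = duplicate-averaged calcium response above the buffer-only control mean plus 5 SD of those controls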;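 also: integrated fluorescence ratio F max minus min over baseline F0; higher response in RGS4-induced cells means RGS4 inhibition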
# M3R Ca ctr = counter-screen for RGS4 inhibitors: effect in non-induced cells; shares compounds with RGS4 block; HEK293 M3R non-induced, carbachol calcium Fluo-4; submaximal (EC20) carbachol stimulus; buffer wells 0%, carbachol control wells 100%; activity (percent), % at 10 µM; hit rate 20% among 1,900; AID 493000; call rule not given here;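 also: RGS4 induction absent so cells express M3R without RGS4; higher means more calcium signal and flags a non-specific hit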
# M3R basal Ca ctr = signal in non-induced cells without carbachol, RGS4 inhibitor counter-screen; shares compounds with RGS4 block; HEK293 M3R/RGS4 non-induced, Fluo-4 calcium, no carbachol; normalised: buffer wells 0%, carbachol wells 100%; calcium response (agonist-mode artifact), % at 10 µM; hit rate 22% among 1,900; AID 493001;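 active = duplicate-averaged calcium rise in uninduced cells above buffer wells' mean plus 5 SD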
# Numbers without * were called inactive; i = inactive; nt = no result given. In the library only some 3.5% were active in any assay of this set; here they are far more common.
SMILES,MrgX1 antagonist,MrgX1 ag,RGS4 block,RGS4 pot,MrgX1 PAM,RGS4 inh valid,M3R Ca ctr,M3R basal Ca ctr
COc1ccc(N(CC(=O)NCc2ccccc2)S(=O)(=O)c2c(C)n[nH]c2C)cc1,i,i,i,i,i,nt,nt,nt
CN(C)/N=C/C=C1\CCC/C(=C\c2ccc(F)c(F)c2)C1=O,i,i,23*,i,i,8.5%*,i,i
COc1cc(NC(=O)CSc2nc3c(c(=O)n(C)c(=O)n3C)n2C)cc(OC)c1,i,i,i,i,i,nt,nt,nt
COc1ccc(NC(=O)N2CCNC(=O)C2CC(=O)Nc2ccc(F)cc2)cc1 (centres undefined),i,i,i,i,i,i,i,i
CCCN1C(=O)/C(=C/c2nc3ccccc3c(=O)[nH]2)c2ccccc21,i,i,11*,i,i,8.5%*,i,i
NC(=O)N/N=C/c1ccc(-n2nncc2-c2ccc(Cl)cc2)cc1,i,i,6.25*,i,i,20.0%*,41.0%*,i
CC(NS(=O)(=O)c1ccccc1)C1CC2CCC1C2 (centres undefined),i,i,i,i,i,nt,nt,nt
COc1ccc([N+](=O)[O-])cc1NC(=S)NC(C)=O,i,i,i,i,i,nt,nt,nt
CN(Cc1cccs1)C(=O)CCc1c[nH]c2ccccc12,i,i,i,i,i,nt,nt,nt
Cc1ccccc1OCC(=O)OCC(=O)Nc1cc(S(C)(=O)=O)ccc1Cl,i,i,i,i,i,nt,nt,nt
C/C(=N\NC(=O)c1c(Cl)cnn1C)c1ccc(NC(=O)c2ccncc2)cc1,i,i,9.55*,i,i,i,i,i
COc1ccc([N+](=O)[O-])cc1NC(=O)C(C)OC(=O)c1cccnc1 (centres undefined),i,i,i,i,i,nt,nt,nt
CCCC[n+]1c(-c2ccc(Cl)cc2Cl)csc1Nc1ccccc1,i,i,i,i,i,nt,nt,nt
CCOc1cccc(CN2CCCC(C(=O)Nc3cccc(-n4cccn4)c3)C2)c1 (centres undefined),i,i,i,i,i,nt,nt,nt
O=C1NC(c2ccccc2)=C(c2nc3ccccc3s2)C(c2ccccc2)N1 (centres undefined),i,i,i,i,i,nt,30.0%*,26.0%*
O=C(NCc1cccnc1)/C(=C/c1ccccc1)NC(=O)c1ccccc1,i,i,5.15*,i,i,i,i,i
Cc1nnc2n(c1=O)N=C(c1ccc(Cl)cc1)CS2,i,i,i,i,i,nt,nt,nt
NC(=O)CC(NC(=O)c1ccc(Br)cc1)c1ccc(N2CCCCCCC2)c([N+](=O)[O-])c1 (centres undefined),i,i,i,i,i,nt,nt,nt
CCOc1ccc(CCNC(=O)Cn2c(=O)oc3ccccc32)cc1OCC,i,i,i,i,i,nt,nt,nt
Cc1ccc(C2(C)NC(=O)N(CC(=O)N(Cc3ccccc3)C(C)(C)C)C2=O)cc1 (centres undefined),i,i,i,i,i,nt,nt,nt
Cc1ccc(-c2ccc(S(=O)(=O)N3CC(C)OC(C)C3)cc2)cc1 (centres undefined),i,i,i,i,i,nt,nt,nt
N#CC1=C(N)OC2=C(C(=O)CCC2)C1c1ccccc1 (centres undefined),i,i,i,i,i,nt,nt,nt
CN1C/C(=C/c2ccsc2)C(=O)/C(=C/c2ccsc2)C1,i,i,6.81*,i,i,9.5%*,i,i

# Compound activity from PubChem.
